Measurements as given in the EternaBench riboswitch data.

System: MS2 coat protein
Experiment: apparent Kd, MS2 coat protein; higher = weaker binding; RNA-MaP array; tryptophan 2.4 mM where present
How it was run: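 The apparent Kd is the median of filtered binding-curve fits, one per cluster, to green signal normalised to red-channel RNA signal and control-cluster median Fmax. The clusters were on Illumina sequencing chips, and stalled E. coli RNA polymerase had transcribed the designs on them. Titration used SNAP-549-labelled MS2 coat protein from 0.7 or 1.5 nM, doubling to 3 µM, without and then with constant ligand, in 100 mM Tris-HCl pH 7.5, 80 mM KCl, 4 mM MgCl2, BSA, DTT, yeast tRNA and Tween-20.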

[1] = designed as: ON switch for tryptophan, no ligand
[2] = ligand present: tryptophan, designed as: ON switch for tryptophan
[3] = designed as: OFF switch for tryptophan, no ligand
[4] = ligand present: tryptophan, designed as: OFF switch for tryptophan

Sequence | apparent Kd [1] [nM] | apparent Kd [2] [nM] | apparent Kd [3] [nM] | apparent Kd [4] [nM]
UGUGCAUGAGUUGUAAAAGCUCAUGGGCAUCGAGGACCGGUACGGCCGCCACUCGGCUGUACAUGAGGAUCACCCAUGUCAGGGU | 302 | 567 |  | 
GCAACGCUGUCGGCCGCCACUUUUACAUUGGCCGUGCUGUCUCUACAUGAGGAUCACCCAUGUGGAAGGACCGGGACAGCACACU |  |  | 29 | 64
CACGAAAGAUCGGCCGCCACUAUUUGAUGUGUUCUUUCACAUGAGGAUCACCCAUGUUCUUAUUAUAGGACCGGGAUUGAGCGUG |  |  | 83.8 | 64.3
GGUAUGUAUUCGGAAACGAAUGCAUACCAACGAGGACCGGUACGGCCGCCACUCGCCGUCCUCAAACAUGAGGAUCACCCAUGUA |  |  | 25.9 | 68.5
UCAUAAGUACCGGUCCUCAGAUCCUCAUGACGAGGACCGGUACGGCCGCCACUCGAAACAUGAGGAUCACCCAUGUAAUAAUAUU |  |  | 21.3 | 19
AAUUAUCAGUCGGCCGCCACUGACACAUGAGGAUCACCCAUGUAACUUGGGUUAAAUUUACUGAACAGGACCGGGACAAAGGCUA |  |  | 179 | 236
AGUUUAGACACGGCCGCCACUCGUGACAGAUUUCGCAGUGGUCAACAUGAGGAUCACCCAUGUCUGAGGACCGGGUGUUGAGUUU |  |  | 44.1 | 259
AAUGUAUGGCACAUGAGGAUCACCCAUGUGCGAGGACCGGUACGGCCGCCACUCGGUCCUGGAUUCUUAUUACUAUACAUUAAUG |  |  | 14.5 | 16.7
CUAUGCAGGUCGGCCGCCACUACACACAUGAGGAUCACCCAUGUAGUUACUGGGUGAAGUGGCAGUAGGACCGGGACCUGCAUAU | 257 | 360 |  | 
AACAGUUGGUCGGCCGCCACUACAUGAGGAUCACCCAUGUAGCGCGUUCUGCUCCAGGGCUCAUCUAGGACCGGGACACGAGUGU |  |  | 15.1 | 16
AUAUAUACAUGAGGAUCACCCAUGUUAUUUCGAGGACCGGUACGGCCGCCACUCGAUAGAGUAGAAGUAAAUUUUGUUACAUGUA | 11.1 | 11.4 |  | 
GGUACAUGAGGAUCACCCAUGUAUUAGUGCCGAGGACCGGUACGGCCGCCACUCGCUUCACAUGAGGAUCACCCAUGUGUCACUG | 29.8 | 39.8 |  | 
GGUUACUCUACGGCCGCCACUGAUUAAUUAUAAUCCUGUACAUAAACAUGAGGAUCACCCAUGUACAGGACCGGGUAGUGUAACC | 34.7 | 29.1 |  | 
AUGACUAACAAAGAAGAUAAAAUGGGUGAACGAGGACCGGUACGGCCGCCACUCGGACAUGAGGAUCACCCAUGUCCAUGUGCAA |  |  | 22.3 | 28.7
UACUUGCUGACGGCCGCCACUAGAACAUGAGGAUCACCCAUGUACCCGGUCCUACAUGGGAUGACUAGGACCGGGUCAGCAAGAU |  |  | 40.9 | 141
GGUACAUGAGGAUCACCCAUGUAUUAGUGCCGAGGACCGGUACGGCCGCCACUCGCUUCACAUGAGGAUCACCCAUGUGUCACAG | 32 | 40.8 |  | 
CACGAAAGAUCGGCCGCCACUCAUGUAGCUUACAUGAGGAUCACCCAUGUAUUUUCUUUCUUUUAGAGGACCGGGAUCGAGCGUG | 37.4 | 19.2 |  | 
ACCUGCGUUUGAUAAAAUCAGACGCAGGUUCGAGGACCGGUACGGCCGCCACUCGGACAUGAGGAUCACCCAUGUUUGACAUGGG |  |  | 109 | 256
UAUAGUACCAGACAUGAGGAUCACCCAUGUCGAGGACCGGUACGGCCGCCACUCGGCAGUUUGCGUCCUCAGGUACUCCGGGUCA |  |  | 13.9 | 16.6
UCGUUUGAGGCGGCCGCCACUGGUCUCAUGGUCAACAUGAGGAUCACCCAUGUAUCUUUGCUAAGCAGGACCGGGCCUCGAGCGA |  |  | 66.7 | 36.8
CUACAUUUGUAGAAACCGGUCAACAAUAAUCGAGGACCGGUACGGCCGCCACUCGUAUAAUUUUAUACAUGAGGAUCACCCAUGU | 13.5 | 13.4 |  | 
UGUGGGCGCACGGCCGCCACUGUCUUCAUCUGUUUGUCUACAUGAGGAUCACCCAUGUUGGUUUACAGGACCGGGUGCAUCUAUG | 45.2 | 30.1 |  | 
